The results in this text go back to ChEMBL document CHEMBL1268933, “Discovery of a vorapaxar analog with increased aqueous solubility” (Bioorg Med Chem Lett, 2010).

Data set [1] addresses T1, Proteinase-activated receptor 1 (Homo sapiens, UniProt P25116).
T1 sequence (P25116 whole entry): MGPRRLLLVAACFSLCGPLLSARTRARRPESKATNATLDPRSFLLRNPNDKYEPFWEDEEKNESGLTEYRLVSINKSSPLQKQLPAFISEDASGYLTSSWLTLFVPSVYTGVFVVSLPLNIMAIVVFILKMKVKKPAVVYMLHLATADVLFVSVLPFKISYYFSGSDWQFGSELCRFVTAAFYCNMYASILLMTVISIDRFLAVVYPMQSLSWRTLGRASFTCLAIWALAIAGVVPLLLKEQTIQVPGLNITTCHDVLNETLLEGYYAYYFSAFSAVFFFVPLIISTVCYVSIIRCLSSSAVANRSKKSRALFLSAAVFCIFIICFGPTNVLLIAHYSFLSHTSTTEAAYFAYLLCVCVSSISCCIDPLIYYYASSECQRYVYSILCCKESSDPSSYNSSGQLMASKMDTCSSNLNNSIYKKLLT
The data set is described as follows: Displacement of high affinity TRAP form human platelet PAR1. The essentials:
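Radioligand binding using human platelet membranes as PAR-1 source and tritiated haTRAP as radioligand; run in duplicate, compounds of high interest repeated n≥5 (SD 20%); Ki reported.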

Data set [2] is described as follows: Kinetic solubility of the compound. The class given is physicochemical. The essentials:
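Kinetic solubility: DMSO serial dilutions added to 10 mM phosphate buffer pH 7.4, equilibrated 30 min at room temperature; precipitate detected by nephelometry; solubility taken as highest concentration not scattering light.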

Data set [3] is described as follows: AUC in rat. The class given is ADME, organism-based. To be noted: plasma. The essentials:
(§1)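 High-throughput format rat pharmacokinetic screen; plasma AUC and Cmax determined.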

Data set [4] in a line: Cmax in rat. The class given is ADME, organism-based. To be noted: in vivo. Summed up: as §1
Data set [5] deals with Platelet. The data set is described as follows: Ex-vivo inhibition of PAR1-mediated aggregation of high affinity TRAP-stimulated cynomolgus monkey platelet at 0.1 mg/kg, po administered as single dose measured after 24 hrs. The data set is classed as functional. As to conditions: Macaca fascicularis. The essentials: (§2)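 Cynomolgus monkeys (n = 3) given single oral dose of 0.1 or 0.3 mg/kg; ex vivo haTRAP-induced platelet aggregation measured at time points out to 24 h.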

Data set [6] relates to Platelet. The data set is described as follows: Ex-vivo inhibition of PAR1-mediated aggregation of high affinity TRAP-stimulated cynomolgus monkey platelet at 0.1 mg/kg, po administered as single dose measured up to 6 hrs. The data set is classed as functional, organism-based. On the set-up: dose 0.1 mg/kg. To be noted: Macaca fascicularis. Summed up:
as §2

Data set [7] relates to Platelet. The data set is described as follows: Ex-vivo inhibition of PAR1-mediated aggregation of high affinity TRAP-stimulated cynomolgus monkey platelet at 0.3 mg/kg, po administered as single dose measured after 24 hrs. The class given is functional, organism-based. On the set-up: dose 0.3 mg/kg. To be noted: Macaca fascicularis. Summed up: as §2
A short description of data set [8]: Tmax in monkey at 0.1 mg/kg, po. The data set is classed as ADME, organism-based, Macaca mulatta. The arrangement: dose 0.1 mg/kg, route oral. As to conditions: rhesus monkey, in vivo.
The nature of data set [9]: Tmax in monkey at 1 mg/kg, po. The class given is ADME, organism-based, Macaca mulatta. The arrangement: dose 1 mg/kg, route oral. As to conditions: rhesus monkey, in vivo.
The nature of data set [10]: AUC (0 to 24 hrs) in monkey at 0.1 mg/kg, po. The class given is ADME, organism-based, Macaca mulatta. The arrangement: time < 24 hr, dose 0.1 mg/kg, route oral. To be noted: rhesus monkey, plasma.
Data set [11] in a line: Cmax in monkey at 0.1 mg/kg, po. On the set-up: dose 0.1 mg/kg, route oral. As to conditions: rhesus monkey, in vivo. The class given is ADME, organism-based, Macaca mulatta.
Data set [12] can be described thus: AUC (0 to 24 hrs) in monkey at 1 mg/kg, po. The class given is ADME, organism-based, Macaca mulatta. The arrangement: time < 24 hr, dose 1 mg/kg, route oral. As to conditions: rhesus monkey, plasma.
The nature of data set [13]: Cmax in monkey at 1 mg/kg, po. The data set is classed as ADME, organism-based, Macaca mulatta. The arrangement: dose 1 mg/kg, route oral. To be noted: rhesus monkey, in vivo.
Data set [14] in a line: Permeability across human Caco-2 cell membrane. The class given is ADME, cell-based. As to conditions: read-out: permeability.
Data set [15] can be described thus: Equilibrium solubility of the compound after 24 hrs. The data set is classed as physicochemical.
Data set [16] concerns the target Cytochrome P450 3A4 (Homo sapiens, UniProt P08684). The data set is described as follows: Inhibition of CYP3A4. The data set is classed as ADME. Summed up:
(§3)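 CYP3A4, CYP2D6, CYP2C9 and CYP2C19 inhibition tested under both co-incubation and pre-incubation conditions; IC50 determined.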

For data set [17], the target named is Cytochrome P450 2D6 (Homo sapiens, UniProt P10635). The data set is described as follows: Inhibition of CYP2D6. The data set is classed as ADME. The essentials: as §3
Data set [18] deals with Cytochrome P450 2C9 (Homo sapiens, UniProt P11712). The data set is described as follows: Inhibition of CYP2C9. The data set is classed as ADME. Summed up:
as §3

Data set [19] addresses Cytochrome P450 2C19 (Homo sapiens, UniProt P33261). The data set is described as follows: Inhibition of CYP2C19. The class given is ADME. The essentials:
as §3

The test system of data set [20] is Rhesus monkey. The data set is described as follows: Antithrombotic activity in monkey Folts model. The class given is functional, organism-based. To be noted: Macaca mulatta. The essentials:
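Folts thrombosis model in anesthetized monkeys; escalating doses given intravenously in sequence to the same animal, alone or with ADP antagonist cangrelor; inhibition of cyclic flow reductions monitored.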

The target in data set [21] is T2, PXR (nuclear receptor subfamily 1 group I member 2) (Homo sapiens, UniProt O75469).
T2 sequence (O75469 whole entry): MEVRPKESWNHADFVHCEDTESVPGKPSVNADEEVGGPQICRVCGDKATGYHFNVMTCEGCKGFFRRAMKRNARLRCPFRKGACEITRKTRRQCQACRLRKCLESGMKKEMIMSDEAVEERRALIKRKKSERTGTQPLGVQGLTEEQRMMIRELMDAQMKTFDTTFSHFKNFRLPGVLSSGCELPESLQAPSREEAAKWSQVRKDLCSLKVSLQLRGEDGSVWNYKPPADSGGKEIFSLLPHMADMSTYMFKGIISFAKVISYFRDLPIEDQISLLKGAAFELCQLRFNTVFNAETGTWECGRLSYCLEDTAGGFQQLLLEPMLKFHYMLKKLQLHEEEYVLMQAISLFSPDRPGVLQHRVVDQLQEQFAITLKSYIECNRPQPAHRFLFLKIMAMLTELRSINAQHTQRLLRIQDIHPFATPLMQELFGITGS
The data set is described as follows: Induction of human PXR at 10 uM.

Converted amounts (≈) assume the structure as drawn. The source made the active and inactive calls. The rule behind the calls is not given here.

Chain of Cytochrome P450 2C19 (P33261 whole entry): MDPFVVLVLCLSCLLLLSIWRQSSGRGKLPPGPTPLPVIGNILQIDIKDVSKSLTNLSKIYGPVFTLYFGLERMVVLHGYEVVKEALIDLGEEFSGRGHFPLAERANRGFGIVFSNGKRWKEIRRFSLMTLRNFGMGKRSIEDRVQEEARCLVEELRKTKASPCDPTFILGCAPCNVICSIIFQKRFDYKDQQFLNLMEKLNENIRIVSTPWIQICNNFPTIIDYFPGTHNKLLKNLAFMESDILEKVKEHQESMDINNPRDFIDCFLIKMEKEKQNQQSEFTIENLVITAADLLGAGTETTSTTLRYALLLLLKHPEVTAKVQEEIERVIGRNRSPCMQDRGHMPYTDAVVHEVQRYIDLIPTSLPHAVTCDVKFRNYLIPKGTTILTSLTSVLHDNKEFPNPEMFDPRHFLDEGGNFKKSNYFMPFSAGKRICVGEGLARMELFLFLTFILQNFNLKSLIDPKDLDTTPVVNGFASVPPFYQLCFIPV
Chain of Cytochrome P450 2D6 (P10635 whole entry): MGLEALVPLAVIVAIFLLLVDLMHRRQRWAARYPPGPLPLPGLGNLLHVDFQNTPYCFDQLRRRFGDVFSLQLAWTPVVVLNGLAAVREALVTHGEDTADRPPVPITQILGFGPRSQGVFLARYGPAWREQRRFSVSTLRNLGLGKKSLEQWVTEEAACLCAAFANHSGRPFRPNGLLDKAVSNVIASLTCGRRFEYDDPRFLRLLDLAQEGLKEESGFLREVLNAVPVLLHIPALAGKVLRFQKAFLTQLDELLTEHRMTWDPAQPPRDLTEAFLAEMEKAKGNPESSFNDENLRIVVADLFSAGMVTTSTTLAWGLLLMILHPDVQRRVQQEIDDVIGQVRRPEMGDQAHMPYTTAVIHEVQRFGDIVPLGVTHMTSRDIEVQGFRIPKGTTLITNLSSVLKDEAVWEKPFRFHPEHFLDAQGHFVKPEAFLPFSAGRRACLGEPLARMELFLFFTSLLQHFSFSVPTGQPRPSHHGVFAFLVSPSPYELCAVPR
Chain of Cytochrome P450 3A4 (P08684 whole entry): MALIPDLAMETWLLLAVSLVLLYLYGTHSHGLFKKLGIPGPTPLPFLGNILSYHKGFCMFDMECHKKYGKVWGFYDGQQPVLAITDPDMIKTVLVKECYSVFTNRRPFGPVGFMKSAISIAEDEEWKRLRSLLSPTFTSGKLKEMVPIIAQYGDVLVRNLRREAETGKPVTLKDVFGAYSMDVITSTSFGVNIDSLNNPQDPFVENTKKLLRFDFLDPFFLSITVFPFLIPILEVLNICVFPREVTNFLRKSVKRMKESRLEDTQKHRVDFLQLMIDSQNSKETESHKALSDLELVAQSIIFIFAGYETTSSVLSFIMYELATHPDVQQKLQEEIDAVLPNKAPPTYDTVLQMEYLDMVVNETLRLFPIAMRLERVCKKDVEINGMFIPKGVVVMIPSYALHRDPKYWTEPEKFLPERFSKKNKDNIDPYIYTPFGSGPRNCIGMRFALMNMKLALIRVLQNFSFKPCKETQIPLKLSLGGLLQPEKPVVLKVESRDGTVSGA
Chain of Cytochrome P450 2C9 (P11712 whole entry): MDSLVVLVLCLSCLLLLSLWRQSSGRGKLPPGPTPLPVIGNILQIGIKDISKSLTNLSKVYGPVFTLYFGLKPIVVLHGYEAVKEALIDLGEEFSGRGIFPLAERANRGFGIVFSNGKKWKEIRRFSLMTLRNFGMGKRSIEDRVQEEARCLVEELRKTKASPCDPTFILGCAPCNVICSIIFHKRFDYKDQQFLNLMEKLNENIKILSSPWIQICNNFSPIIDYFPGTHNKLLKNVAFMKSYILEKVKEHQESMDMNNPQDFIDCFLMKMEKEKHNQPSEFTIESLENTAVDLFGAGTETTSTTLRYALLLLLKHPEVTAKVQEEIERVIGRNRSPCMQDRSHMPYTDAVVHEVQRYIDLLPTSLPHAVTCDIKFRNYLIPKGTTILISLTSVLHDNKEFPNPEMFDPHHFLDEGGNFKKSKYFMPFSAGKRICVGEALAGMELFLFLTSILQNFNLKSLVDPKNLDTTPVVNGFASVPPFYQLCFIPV

`CCOC(=O)N[C@@H]1CC[C@@H]2[C@@H](C1)C[C@H]1C(=O)O[C@H](C)[C@H]1[C@H]2/C=C/c1ccc(-c2cc(C)ccn2)cn1` had a Ki in data set [1] of 144 nM.

`CCOC(=O)N[C@@H]1CC[C@@H]2[C@@H](C1)C[C@H]1C(=O)O[C@H](C)[C@H]1[C@H]2/C=C/c1ccc(-c2ccc(C)cn2)cn1` registered a Ki in [1] of 42 nM.

On to `CCOC(=O)N[C@@H]1CC[C@@H]2[C@@H](C1)C[C@H]1C(=O)O[C@H](C)[C@H]1[C@H]2/C=C/c1ccc(-c2ccoc2)cn1`, for which the affinity in data set [1] corresponds to a Ki of 61 nM. Moreover, the kinetic solubility in data set [2] is 12 µM (≈ 5.57 µg/mL).

Take `CCOC(=O)N[C@@H]1CC[C@@H]2[C@@H](C1)C[C@H]1C(=O)O[C@H](C)[C@H]1[C@H]2/C=C/c1ccc(-c2ccccc2C#N)cn1`: in [1], the affinity, expressed as Ki, was 15 nM. In data set [2], this molecule displayed a solubility (kinetic) of 12 µM (≈ 6 µg/mL). For the same molecule, in data set [3], the AUC came out at 5220 ng·h/mL. The molecule further yielded a Cmax in data set [4] of 1570 ng/mL.

In the case of `CCOC(=O)N[C@@H]1CC[C@@H]2[C@@H](C1)C[C@H]1C(=O)O[C@H](C)[C@H]1[C@H]2/C=C/c1ccc(-c2ccccn2)cn1`, the inhibition in vivo at 0.1 mg/kg in data set [5] is 70%. The inhibition entry in [6] and in data set [7] was “Active” each time. Besides, the time to peak (Tmax) in [8] was found to be 60 min; in data set [9] it was 30 min. For the same molecule, the results for the AUC(0-t) at 24 h in data set [10] and in data set [12] were 50 ng·h/mL and 2520 ng·h/mL, respectively. Also, the Cmax in data set [11] turned out to be 16 ng/mL; in data set [13], 236 ng/mL; in [4], 3070 ng/mL. In addition, the Papp in [14] was found to be 28.3 ×10⁻⁶ cm/s. Moreover, the Ki in data set [1] came to 19 nM. Besides, the solubility (thermodynamic) at 24 h in data set [15] was 67 µM (≈ 31.9 µg/mL). This molecule also gave a solubility (kinetic) in data set [2] of 75 µM (≈ 35.7 µg/mL). The molecule further showed an AUC in [3] of 10100 ng·h/mL. In addition, the IC50 in data set [16], in [17], in data set [18] and in [19] was more than 30000 nM throughout. In addition, the Activity result in data set [20] was “Dose-dependent effect”. The induction at 10 µM in [21] came out at 0.13%.

In the case of `CCOC(=O)N[C@@H]1CC[C@@H]2[C@@H](C1)C[C@H]1C(=O)O[C@H](C)[C@H]1[C@H]2/C=C/c1ccc(-c2ccncc2)cn1`, the affinity in data set [1] corresponds to a Ki of 250 nM.

In [1], `CCOC(=O)N[C@@H]1CC[C@@H]2[C@@H](C1)C[C@H]1C(=O)O[C@H](C)[C@H]1[C@H]2/C=C/c1ccc(-c2cccc(F)c2)cn1` [VORAPAXAR] returned a Ki of 8 nM. Further, in data set [15], the solubility (thermodynamic) at 24 h was 2.8 µM (≈ 1.38 µg/mL). For the same molecule, the solubility (kinetic) in data set [2] is less than 5 µM. Moreover, the AUC in data set [3] was found to be 3060 ng·h/mL. The molecule further had a Cmax in data set [4] of 974 ng/mL.

For `CCOC(=O)N[C@@H]1CC[C@@H]2[C@@H](C1)C[C@H]1C(=O)O[C@H](C)[C@H]1[C@H]2/C=C/c1ccc(-c2cncnc2)cn1`, the Ki in data set [1] was determined as 337 nM.

`CCOC(=O)N[C@@H]1CC[C@@H]2[C@@H](C1)C[C@H]1C(=O)O[C@H](C)[C@H]1[C@H]2/C=C/c1ccc(-c2cccnc2)cn1` yielded a Ki in data set [1] of 240 nM.

`CCOC(=O)N[C@@H]1CC[C@@H]2[C@@H](C1)C[C@H]1C(=O)O[C@H](C)[C@H]1[C@H]2/C=C/c1ccc(-c2nccs2)cn1` registered a Ki in data set [1] of 75 nM.

The molecule `CCOC(=O)N[C@@H]1CC[C@@H]2[C@@H](C1)C[C@H]1C(=O)O[C@H](C)[C@H]1[C@H]2/C=C/c1ccc(-c2cccc(OC)c2)cn1` displayed a Ki in data set [1] of 12 nM. Also, the kinetic solubility in data set [2] was less than 5 µM. In data set [3], this molecule gave an AUC of 319 ng·h/mL. Further, the highest level in [4] (Cmax) was 368 ng/mL.
